Experimental data: ChEMBL document CHEMBL3997769, “Discovery and preclinical evaluation of 7-benzyl-N-(substituted)-pyrrolo[3,2-d]pyrimidin-4-amines as single agents with microtubule targeting effects along with triple-acting angiokinase inhibition as antitumor agents” (Bioorg Med Chem, 2017)

What was measured:
[1] = Inhibition of bovine brain tubulin assembly preincubated for 15 mins followed by GTP addition measured for 20 mins by spectrophotometric method; parameters: species or system Bos taurus
[2] = test system: HeLa; assay: Growth inhibition of human HeLa cells over expressing beta3-tubulin measured after 96 hrs by sulforhodamine B assay; format: functional, cell-based
In short: (§1)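 Exposed 96 h to varying compound concentrations in 0.5% DMSO. Cell protein measured by sulforhodamine B; IC50 = concentration halving the increase in cell protein versus untreated cultures.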

[3] = test system: HeLa; assay: Growth inhibition of human HeLa cells measured after 96 hrs by sulforhodamine B assay; format: functional, cell-based; in short: as §1
[4] = test system: OVCAR-8; assay: Growth inhibition of human OVCAR8 cells measured after 96 hrs by sulforhodamine B assay; format: functional, cell-based; conditions: OVCAR-8, 96 h
[5] = test system: NCI/ADR-RES; assay: Growth inhibition of human NCI/ADR-RES cells over expressing Pgp measured after 96 hrs by sulforhodamine B assay; format: functional, cell-based
[6] = test system: SF-268; assay: Growth inhibition of human SF268 cells incubated for 48 hrs by sulforhodamine B assay; format: functional; conditions: SF-268, 48 h
[7] = test system: NCI-H522; assay: Growth inhibition of human NCI-H522 cells incubated for 48 hrs by sulforhodamine B assay; format: functional; conditions: NCI-H522, 48 h
[8] = test system: SF-539; assay: Growth inhibition of human SF539 cells incubated for 48 hrs by sulforhodamine B assay; format: functional; conditions: SF-539, 48 h
[9] = test system: TK-10; assay: Growth inhibition of human TK10 cells incubated for 48 hrs by sulforhodamine B assay; format: functional; conditions: TK-10, 48 h
[10] = test system: KM12; assay: Growth inhibition of human KM12 cells incubated for 48 hrs by sulforhodamine B assay; format: functional; conditions: KM12, 48 h
[11] = test system: HOP-92; assay: Growth inhibition of human HOP92 cells incubated for 48 hrs by sulforhodamine B assay; format: functional; conditions: HOP-92, 48 h
[12] = test system: OVCAR-8; assay: Growth inhibition of human OVCAR8 cells incubated for 48 hrs by sulforhodamine B assay; format: functional; conditions: OVCAR-8, 48 h
[13] = test system: BT-549; assay: Growth inhibition of human BT549 cells incubated for 48 hrs by sulforhodamine B assay; format: functional; conditions: BT-549, 48 h
[14] = test system: NCI-H23; assay: Growth inhibition of human NCI-H23 cells incubated for 48 hrs by sulforhodamine B assay; format: functional; conditions: NCI-H23, 48 h
[15] = test system: UO-31; assay: Growth inhibition of human UO31 cells incubated for 48 hrs by sulforhodamine B assay; format: functional; conditions: UO-31, 48 h
[16] = test system: CAKI-1; assay: Growth inhibition of human Caki1 cells incubated for 48 hrs by sulforhodamine B assay; format: functional; conditions: CAKI-1, 48 h
[17] = test system: SR; assay: Growth inhibition of human SR cells incubated for 48 hrs by sulforhodamine B assay; format: functional
[18] = test system: U-251; assay: Growth inhibition of human U251 cells incubated for 48 hrs by sulforhodamine B assay; format: functional; conditions: U-251, 48 h
[19] = test system: SK-MEL-5; assay: Growth inhibition of human SK-MEL-5 cells incubated for 48 hrs by sulforhodamine B assay; format: functional; conditions: SK-MEL-5, 48 h
[20] = test system: EKVX; assay: Growth inhibition of human EKVX cells incubated for 48 hrs by sulforhodamine B assay; format: functional
[21] = test system: HCC 2998; assay: Growth inhibition of human HCC2998 cells incubated for 48 hrs by sulforhodamine B assay; format: functional; conditions: HCC 2998, 48 h
[22] = test system: HCT-116; assay: Growth inhibition of human HCT116 cells incubated for 48 hrs by sulforhodamine B assay; format: functional; conditions: HCT-116, 48 h
[23] = test system: MOLT-4; assay: Growth inhibition of human MOLT4 cells incubated for 48 hrs by sulforhodamine B assay; format: functional; conditions: MOLT-4, 48 h
[24] = test system: LOX IMVI; assay: Growth inhibition of human LOXIMVI cells incubated for 48 hrs by sulforhodamine B assay; format: functional
[25] = test system: ACHN; assay: Growth inhibition of human ACHN cells incubated for 48 hrs by sulforhodamine B assay; format: functional
[26] = test system: MCF7; assay: Growth inhibition of human MCF7 cells incubated for 48 hrs by sulforhodamine B assay; format: functional; conditions: MCF7, 48 h
[27] = test system: NCI-H322M; assay: Growth inhibition of human NCI-H322M cells incubated for 48 hrs by sulforhodamine B assay; format: functional
[28] = test system: MDA-MB-435; assay: Growth inhibition of human MDA-MB-435 cells incubated for 48 hrs by sulforhodamine B assay; format: functional; conditions: MDA-MB-435, 48 h
[29] = test system: DU-145; assay: Growth inhibition of human DU145 cells incubated for 48 hrs by sulforhodamine B assay; format: functional; conditions: DU-145, 48 h
[30] = test system: HL-60(TB); assay: Growth inhibition of human HL-60(TB) cells incubated for 48 hrs by sulforhodamine B assay; format: functional; conditions: HL-60, 48 h
[31] = test system: IGROV-1; assay: Growth inhibition of human IGROV1 cells incubated for 48 hrs by sulforhodamine B assay; format: functional; conditions: IGROV-1, 48 h
[32] = test system: UACC-257; assay: Growth inhibition of human UACC257 cells incubated for 48 hrs by sulforhodamine B assay; format: functional; conditions: UACC-257, 48 h
[33] = test system: SNB-75; assay: Growth inhibition of human SNB75 cells incubated for 48 hrs by sulforhodamine B assay; format: functional; conditions: SNB-75, 48 h
[34] = test system: 786-0; assay: Growth inhibition of human 786-0 cells incubated for 48 hrs by sulforhodamine B assay; format: functional; conditions: 786-0, 48 h
[35] = test system: HOP-62; assay: Growth inhibition of human HOP62 cells incubated for 48 hrs by sulforhodamine B assay; format: functional; conditions: HOP-62, 48 h
[36] = test system: SF-295; assay: Growth inhibition of human SF295 cells incubated for 48 hrs by sulforhodamine B assay; format: functional; conditions: SF-295, 48 h
[37] = test system: A549; assay: Growth inhibition of human A549/ATCC cells incubated for 48 hrs by sulforhodamine B assay; format: functional; conditions: A549, 48 h
[38] = test system: Malme-3M; assay: Growth inhibition of human MALME-3M cells incubated for 48 hrs by sulforhodamine B assay; format: functional
[39] = test system: K562; assay: Growth inhibition of human K562 cells incubated for 48 hrs by sulforhodamine B assay; format: functional; conditions: K562, 48 h
[40] = test system: OVCAR-3; assay: Growth inhibition of human OVCAR3 cells incubated for 48 hrs by sulforhodamine B assay; format: functional; conditions: OVCAR-3, 48 h
[41] = test system: RXF 393; assay: Growth inhibition of human RXF393 cells incubated for 48 hrs by sulforhodamine B assay; format: functional; conditions: RXF 393, 48 h
[42] = test system: SNB-19; assay: Growth inhibition of human SNB19 cells incubated for 48 hrs by sulforhodamine B assay; format: functional; conditions: SNB-19, 48 h
[43] = test system: M14; assay: Growth inhibition of human M14 cells incubated for 48 hrs by sulforhodamine B assay; format: functional; conditions: M14, 48 h
[44] = test system: NCI-H226; assay: Growth inhibition of human NCI-H226 cells incubated for 48 hrs by sulforhodamine B assay; format: functional; conditions: NCI-H226, 48 h
[45] = test system: COLO 205; assay: Growth inhibition of human COLO205 cells incubated for 48 hrs by sulforhodamine B assay; format: functional; conditions: COLO 205, 48 h
[46] = test system: UACC-62; assay: Growth inhibition of human UACC62 cells incubated for 48 hrs by sulforhodamine B assay; format: functional; conditions: UACC-62, 48 h
[47] = test system: SW-620; assay: Growth inhibition of human SW620 cells incubated for 48 hrs by sulforhodamine B assay; format: functional; conditions: SW-620, 48 h
[48] = test system: MDA-MB-468; assay: Growth inhibition of human MDA-MB-468 cells incubated for 48 hrs by sulforhodamine B assay; format: functional; conditions: MDA-MB-468, 48 h
[49] = test system: SN12C; assay: Growth inhibition of human SN12C cells incubated for 48 hrs by sulforhodamine B assay; format: functional
[50] = test system: NCI/ADR-RES; assay: Growth inhibition of human NCI/ADR-RES cells incubated for 48 hrs by sulforhodamine B assay; format: functional
[51] = test system: OVCAR-5; assay: Growth inhibition of human OVCAR5 cells incubated for 48 hrs by sulforhodamine B assay; format: functional; conditions: OVCAR-5, 48 h
[52] = test system: CCRF-CEM; assay: Growth inhibition of human CCRF-CEM cells incubated for 48 hrs by sulforhodamine B assay; format: functional
[53] = test system: SK-MEL-28; assay: Growth inhibition of human SK-MEL-28 cells incubated for 48 hrs by sulforhodamine B assay; format: functional; conditions: SK-MEL-28, 48 h
[54] = test system: Hs-578T; assay: Growth inhibition of human Hs578T cells incubated for 48 hrs by sulforhodamine B assay; format: functional
[55] = test system: RPMI-8226; assay: Growth inhibition of human RPMI8226 cells incubated for 48 hrs by sulforhodamine B assay; format: functional; conditions: RPMI-8226, 48 h
[56] = test system: A498; assay: Growth inhibition of human A498 cells incubated for 48 hrs by sulforhodamine B assay; format: functional; conditions: A498, 48 h
[57] = test system: OVCAR-4; assay: Growth inhibition of human OVCAR4 cells incubated for 48 hrs by sulforhodamine B assay; format: functional; conditions: OVCAR-4, 48 h
[58] = test system: SK-OV-3; assay: Growth inhibition of human SKOV3 cells incubated for 48 hrs by sulforhodamine B assay; format: functional; conditions: SK-OV-3, 48 h
[59] = organism: Bos taurus; assay: Displacement of [3H]colchicine from bovine brain tubulin at 5 uM measured after 10 mins by liquid scintillation counting method relative to control
[60] = test system: T47D; assay: Growth inhibition of human T47D cells incubated for 48 hrs by sulforhodamine B assay; format: functional
[61] = test system: HCT-15; assay: Growth inhibition of human HCT15 cells incubated for 48 hrs by sulforhodamine B assay; format: functional; conditions: HCT-15, 48 h
[62] = test system: MDA-MB-231; assay: Growth inhibition of human MDA-MB-231 cells incubated for 48 hrs by sulforhodamine B assay; format: functional; conditions: MDA-MB-231, 48 h
[63] = test system: NCI-H460; assay: Growth inhibition of human NCI-H460 cells incubated for 48 hrs by sulforhodamine B assay; format: functional; conditions: NCI-H460, 48 h

COc1ccc2c(c1)CCN2c1nc(C)nc2c(Cc3ccccc3)c[nH]c12
IC50 [1]: > 20000 nM

CC(=O)O[C@H]1C(=O)[C@@]2(C)[C@H]([C@H](OC(=O)c3ccccc3)[C@]3(O)C[C@H](OC(=O)[C@H](O)[C@@H](NC(=O)c4ccccc4)c4ccccc4)C(C)=C1C3(C)C)[C@]1(OC(C)=O)CO[C@@H]1C[C@@H]2O [PACLITAXEL]
IC50 [2]: 16 nM
IC50 [3]: 5.3 nM
IC50 [4]: 5 nM
IC50 [5]: 2500 nM

COc1ccc2c(c1)CCCN2c1nc(C)nc2c(Cc3ccccc3)c[nH]c12
GI50 [6]: 723 nM
GI50 [7]: 316 nM
GI50 [8]: 260 nM
GI50 [9]: 123 nM
IC50 [3]: 250 nM
GI50 [10]: 366 nM
GI50 [11]: 189 nM
GI50 [12]: 487 nM
GI50 [13]: 755 nM
GI50 [14]: 320 nM
GI50 [15]: 390 nM
GI50 [16]: 341 nM
GI50 [17]: 922 nM
GI50 [18]: 316 nM
GI50 [19]: 325 nM
GI50 [20]: 463 nM
GI50 [21]: 318 nM
GI50 [22]: 368 nM
GI50 [23]: 345 nM
GI50 [24]: 521 nM
GI50 [25]: 830 nM
GI50 [26]: 248 nM
GI50 [27]: 362 nM
GI50 [28]: 341 nM
GI50 [29]: 383 nM
GI50 [30]: 222 nM
GI50 [31]: 440 nM
GI50 [32]: 108 nM
GI50 [33]: 182 nM
GI50 [34]: 934 nM
GI50 [35]: 379 nM
GI50 [36]: 192 nM
GI50 [37]: 406 nM
GI50 [38]: 330 nM
GI50 [39]: 111 nM
GI50 [40]: 285 nM
GI50 [41]: 212 nM
GI50 [42]: 549 nM
GI50 [43]: 252 nM
GI50 [44]: 136 nM
GI50 [45]: 232 nM
GI50 [46]: 659 nM
GI50 [47]: 370 nM
GI50 [48]: 153 nM
GI50 [49]: 618 nM
GI50 [50]: 265 nM
GI50 [51]: 543 nM
GI50 [52]: 226 nM
GI50 [53]: 368 nM
GI50 [54]: 582 nM
GI50 [55]: 266 nM
GI50 [56]: 197 nM
GI50 [57]: 468 nM
GI50 [58]: 423 nM
inhibition [59]: 43%
GI50 [60]: 128 nM
GI50 [61]: 366 nM
GI50 [62]: 641 nM
GI50 [63]: 337 nM

COc1ccc2c(c1)CCCN2c1nc(N)nc2c(Cc3ccccc3)c[nH]c12
IC50 [1]: 13000 nM
